This passage reports Activity, inhibition and IC50 results from ChEMBL document CHEMBL1155036, “Synthesis and biological activity of some new flavonyl-2,4-thiazolidinediones” (Bioorg Med Chem, 2008).

Assay [1] has as its system INS1. As to the kind of experiment: Insulinotropic activity in rat INS1 cells assessed as glucose-mediated insulin release at 10 ug/ml by radioimmunoassay relative to glucose. In kind it is functional. A digest of the protocol: (§1)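 Rat INS-1 cells are grown 4–6 days to half confluence in RPMI with 10% FCS and penicillin/streptomycin. Cells are washed, then incubated 90 min at 37 °C in KRBH (10 mM HEPES, 0.5% BSA) at 5.6 mM glucose, with or without compound. Secreted insulin is measured by radioimmunoassay with a rat insulin standard and corrected for solvent (ethanol, DMSO). Results are normalized to 5.6 mM glucose = 100%. Mean ± SEM, N = 4–8; ANOVA with Newman–Keuls.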

Assay [2] relates to INS1. The assay is described as follows: Insulinotropic activity in rat INS1 cells assessed as glucose-mediated insulin release at 1 ug/ml by radioimmunoassay relative to glucose. In kind it is functional. The procedure, abridged:
as §1

Assay [3] concerns the target Aldo-keto reductase family 1 member B1 (Rattus norvegicus) (UniProt P07943). As to the kind of experiment: Inhibition of rat kidney aldose reductase activity assessed as NADPH oxidation at 100 uM. A digest of the protocol: (§2)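 Assay in 0.067 M phosphate buffer, pH 6.2, with NADPH (2 × 10^-5 M final) and DL-glyceraldehyde substrate (5 × 10^-5 M final). The 340 nm absorbance decrease is followed for 5 min at 37 °C. Drug is added from a 10^-4 M stock in 50% DMF/50% methanol. Percent inhibition is measured at this single drug concentration, and IC50 from a concentration series. Triplicates; mean ± SD of three experiments.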

In assay [4] the target is Aldo-keto reductase family 1 member B1 (Rattus norvegicus, UniProt P07943). As to the kind of experiment: Inhibition of rat kidney aldose reductase activity assessed as NADPH oxidation. The procedure, abridged:
as §2

By inhibition is commonly meant how much of the control response was suppressed. Regarding `O=C1NC(=O)/C(=C/c2cccc(-c3cc(=O)c4ccccc4o3)c2)S1`, the Activity came out at 18.95% in the assay with INS1 [1] and 79.76% in the assay with INS1 [2]. For the same compound, the inhibition in assay [3] turned out to be 22.1%.

By IC50 is commonly meant the point on the concentration scale where inhibition reaches its midpoint. Turning to `O=C1NC(=O)/C(=C/c2ccc(-c3cc(=O)c4ccccc4o3)cc2)S1`, in assay [4], the concentration for half-maximal inhibition (IC50) was 432 nM. The results for the Activity in the assay on INS1 [1] and with INS1 [2] were 23.79% and 55.7%, respectively. Also, in assay [3], the inhibition worked out at 88.7%.

For `CCOC(=O)CN1C(=O)S/C(=C\c2ccc(-c3cc(=O)c4ccccc4o3)cc2)C1=O`, the Activity came out at 128.6% in the assay on INS1 [1] and 106.2% with INS1 [2]. Besides, in assay [3], the inhibition was 6.74%.

In the case of `CCOC(=O)CN1C(=O)S/C(=C\c2ccc3oc(-c4ccccc4)cc(=O)c3c2)C1=O`, the Activity in the assay on INS1 [1] was determined as 98.52%; in the assay on INS1 [2] it was 93.28%. In addition, the inhibition in assay [3] is 14.4%.

`COc1ccc(Cl)cc1C(=O)NCCc1ccc(S(=O)(=O)NC(=O)NC2CCCCC2)cc1` [GLYBURIDE]: the Activity with INS1 [2] was determined as 179.6%.

Consider `O=C(O)CN1C(=O)S/C(=C\c2cccc(-c3cc(=O)c4ccccc4o3)c2)C1=O`, for which the IC50 in assay [4] was 415 nM. The Activity was 84.09% with INS1 [1] and 98.1% with INS1 [2]. Further, the inhibition in assay [3] is 86.6%.

Consider `O=C1NC(=O)/C(=C/c2ccc3oc(-c4ccccc4)cc(=O)c3c2)S1`, for which the IC50 in assay [4] is 683 nM. For the same compound, the Activity was determined as 158.9% in the assay on INS1 [1] and 82.55% with INS1 [2]. Moreover, the inhibition in assay [3] was 64.9%.

On to `CCOC(=O)CN1C(=O)S/C(=C\c2cccc(-c3cc(=O)c4ccccc4o3)c2)C1=O`, for which the Activity amounted to 98.43% in the assay on INS1 [1] and 103.4% in the assay on INS1 [2]. Also, in assay [3], the inhibition is 12.9%.

In the case of `O=C(O)CN1C(=O)S/C(=C\c2ccc3oc(-c4ccccc4)cc(=O)c3c2)C1=O`, the 50% inhibitory concentration (IC50) in assay [4] is 852 nM. Further, the Activity in the assay on INS1 [1] is reported as 80.92%; in the assay on INS1 [2] it was 101.3%. Further, the inhibition in assay [3] was found to be 56.3%.

Consider `O=C(O)CN1C(=O)S/C(=C\c2ccc(-c3cc(=O)c4ccccc4o3)cc2)C1=O`, for which the Activity in the assay with INS1 [1] amounted to 91.88%; in the assay on INS1 [2], 102.4%. In addition, the inhibition in assay [3] was 44.6%.
